# The source made the active and inactive calls. No cut-off for these calls is given here.
# Experiments:
# [1] = Half life in lung of methicillin-resistant Staphylococcus aureus infected ddY mouse at 100 mg/kg, ip administered 1 day post infection by paper disk bioassay method; format: ADME, organism-based; design: dose 100 mg/kg, route intraperitoneal
# In short: (§1)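 MRSA-infected mice, one day post-inoculation, received a single 100 mg/kg i.p. dose. Serum and lung homogenate collected at 5–120 min, n = 3 per time point. Paper disk bioassay with Bacillus subtilis ATCC 6633, triplicate, 50 µl sample. Detection limits 0.07 µg/ml (serum) and 0.12 µg/ml (lung). Standards in pooled murine matrix, linear-regression curves. Moment analysis.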
# [2] = Half life of free unbound fraction in serum of methicillin-resistant Staphylococcus aureus infected ddY mouse at 100 mg/kg, ip administered 1 day post infection by paper disk bioassay method; format: ADME, organism-based; design: dose 100 mg/kg, route intraperitoneal; in short: as §1
# [3] = Half life in serum of methicillin-resistant Staphylococcus aureus infected ddY mouse at 100 mg/kg, ip administered 1 day post infection by paper disk bioassay method; format: ADME, organism-based; design: dose 100 mg/kg, route intraperitoneal; in short: as §1
# [4] = Cmax in lung of methicillin-resistant Staphylococcus aureus infected ddY mouse at 100 mg/kg, ip administered 1 day post infection by paper disk bioassay method; format: ADME, organism-based; design: dose 100 mg/kg, route intraperitoneal; in short: as §1
# Serum [5] = experiment: fCmax in serum of methicillin-resistant Staphylococcus aureus infected ddY mouse at 100 mg/kg, ip administered 1 day post infection by paper disk bioassay method; format: ADME, organism-based; design: dose 100 mg/kg, route intraperitoneal; conditions: in vivo, 24 h; in short: as §1
# [6] = Cmax in serum of methicillin-resistant Staphylococcus aureus infected ddY mouse at 100 mg/kg, ip administered 1 day post infection by paper disk bioassay method; format: ADME, organism-based; design: dose 100 mg/kg, route intraperitoneal; in short: as §1
# [7] = AUC (0 to infinity) in lung of methicillin-resistant Staphylococcus aureus infected ddY mouse at 100 mg/kg, ip administered 1 day post infection by paper disk bioassay method; format: ADME, organism-based; design: dose 100 mg/kg, route intraperitoneal, time infinity; in short: as §1
# Serum [8] = experiment: fAUC (0 to infinity) in serum of methicillin-resistant Staphylococcus aureus infected ddY mouse at 100 mg/kg, ip administered 1 day post infection by paper disk bioassay method; format: ADME, organism-based; design: dose 100 mg/kg, route intraperitoneal; conditions: in vivo, 24 h; in short: as §1
# [9] = AUC (0 to infinity) in serum of methicillin-resistant Staphylococcus aureus infected ddY mouse at 100 mg/kg, ip administered 1 day post infection by paper disk bioassay method; format: ADME, organism-based; design: time infinity, dose 100 mg/kg, route intraperitoneal; in short: as §1
# Staphylococcus aureus [10] = experiment: Antibacterial activity against vancomycin-intermediate Staphylococcus aureus Mu50 infected in ddY mouse assessed as survival of the mouse at 100 mg/kg, ip administered 1 day postinfection measured after 10 days; format: functional; conditions: route intraperitoneal
# In short: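 Cyclophosphamide-pretreated (100 mg/kg, days −3 and −1) ddY mice infected i.v. with Mu50 agar beads at 2 x 10^9 to 4 x 10^9 CFU/ml. Treated 100 mg/kg i.p. b.i.d. from day 1 for 10 days. Survival recorded daily for 10 days, n = 10, Kaplan-Meier curves.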
# Staphylococcus aureus [11] = experiment: Antibacterial activity against vancomycin-intermediate Staphylococcus aureus Mu50 infected in ddY mouse assessed as viable bacteria in lungs at 100 mg/kg, ip administered 1 day postinfection measured after 3 days (Rvb=9.64 +/- 0.63 log CFU/ml); format: functional; conditions: route intraperitoneal
# Staphylococcus aureus [12] = experiment: Antibacterial activity against methicillin-resistant Staphylococcus aureus NUMR101 infected in ddY mouse assessed as viable bacteria in lungs at 100 mg/kg, ip administered 1 day postinfection (Rvb=8.42 +/- 0.50 log CFU/ml); format: functional; conditions: route intraperitoneal
# Staphylococcus aureus [13] = experiment: Antibacterial activity against methicillin-resistant Staphylococcus aureus NUMR101 by broth microdilution method; format: functional
# In short: (§2)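 Broth microdilution in Mueller-Hinton II broth. Inoculum 5 x 10^5 CFU/ml. Drugs dissolved in sterile water just before use.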
# Staphylococcus aureus [14] = experiment: Antibacterial activity against vancomycin intermediate Staphylococcus aureus Mu50 by broth microdilution method; format: functional; in short: as §2
# [15] = T>MIC in serum of methicillin-resistant Staphylococcus aureus infected ddY mouse at 10 mg/kg, ip BID by paper disk bioassay method; format: functional; conditions: route intraperitoneal
# [16] = fT>MIC in serum of methicillin-resistant Staphylococcus aureus infected ddY mouse at 10 mg/kg, ip BID by paper disk bioassay method; format: functional; conditions: route intraperitoneal
# [17] = T>MIC in lung of methicillin-resistant Staphylococcus aureus infected ddY mouse at 10 mg/kg, ip BID by paper disk bioassay method; format: functional; conditions: route intraperitoneal
# [18] = T>MIC in serum in vancomycin intermediate Staphylococcus aureus infected ddY mouse at 100 mg/kg, ip BID by paper disk bioassay method; format: functional; conditions: route intraperitoneal
# [19] = fT>MIC in serum in vancomycin intermediate Staphylococcus aureus infected ddY mouse at 100 mg/kg, ip BID by paper disk bioassay method; format: functional; conditions: route intraperitoneal
# [20] = T>MIC in lung in vancomycin intermediate Staphylococcus aureus infected ddY mouse at 100 mg/kg, ip BID by paper disk bioassay method; format: functional; conditions: route intraperitoneal
# Serum [21] = experiment: Protein binding in serum of methicillin-resistant Staphylococcus aureus infected ddY mouse at 100 mg/kg, ip; format: ADME, organism-based; design: dose 100 mg/kg, route intraperitoneal; conditions: in vivo
# Staphylococcus aureus [22] = experiment: Antibacterial activity against vancomycin intermediate Staphylococcus aureus Mu50 infected in ddY mouse assessed as decrease in lung abscesses at 100 mg/kg, ip after 3 days; format: functional, organism-based; design: dose 100 mg/kg
# In short: (§3)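 Mice pretreated with cyclophosphamide (100 mg/kg, days −3 and −1) and infected i.v. with Mu50 agar beads (4 x 10^7 to 6 x 10^7 CFU/ml). Given 100 mg/kg i.p. b.i.d. for 3 days, then sacrificed. Lungs fixed in formalin and stained with H&E. Abscesses counted per slice, lung area by cross-section paper, n = 3.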
# Staphylococcus aureus [23] = experiment: Antibacterial activity against vancomycin intermediate Staphylococcus aureus Mu50 infected in ddY mouse assessed as decrease in lung inflammation at 100 mg/kg, ip after 3 days; format: functional, organism-based; design: dose 100 mg/kg; in short: as §3
# [24] = AUC (0 to infinity) in serum of methicillin-resistant Staphylococcus aureus infected ddY mouse at 100 mg/kg, ip administered 1 day post infection by fluorescence polarization immunoassay; format: ADME, organism-based; design: time infinity, dose 100 mg/kg, route intraperitoneal
# In short: (§4)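 Single 100 mg/kg i.p. dose given 1 day after i.v. MRSA NUMR101 agar-bead infection. Mice killed 5, 15, 30, 60, 90, 120 min after dosing, n = 3 per time point. Serum and saline lung homogenate stored at –80°C. Assayed by fluorescence polarization immunoassay (detection limit 2 µg/ml) against standard curves in pooled murine serum or lung homogenate. Parameters by moment analysis.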
# Serum [25] = experiment: fAUC (0 to infinity) in serum of methicillin-resistant Staphylococcus aureus infected ddY mouse at 100 mg/kg, ip administered 1 day post infection by fluorescence polarization immunoassay; format: ADME, organism-based; design: dose 100 mg/kg, route intraperitoneal; conditions: in vivo, 24 h; in short: as §4
# [26] = AUC (0 to infinity) in lung of methicillin-resistant Staphylococcus aureus infected ddY mouse at 100 mg/kg, ip administered 1 day post infection by fluorescence polarization immunoassay; format: ADME, organism-based; design: time infinity, dose 100 mg/kg, route intraperitoneal; in short: as §4
# [27] = Cmax in serum of methicillin-resistant Staphylococcus aureus infected ddY mouse at 100 mg/kg, ip administered 1 day post infection by fluorescence polarization immunoassay; format: ADME, organism-based; design: dose 100 mg/kg, route intraperitoneal; in short: as §4
# Serum [28] = experiment: fCmax in serum of methicillin-resistant Staphylococcus aureus infected ddY mouse at 100 mg/kg, ip administered 1 day post infection by fluorescence polarization immunoassay; format: ADME, organism-based; design: dose 100 mg/kg, route intraperitoneal; conditions: in vivo, 24 h; in short: as §4
# [29] = Cmax in lung of methicillin-resistant Staphylococcus aureus infected ddY mouse at 100 mg/kg, ip administered 1 day post infection by fluorescence polarization immunoassay; format: ADME, organism-based; design: dose 100 mg/kg, route intraperitoneal; in short: as §4
# [30] = Half life in serum of methicillin-resistant Staphylococcus aureus infected ddY mouse at 100 mg/kg, ip administered 1 day post infection by fluorescence polarization immunoassay; format: ADME, organism-based; design: dose 100 mg/kg, route intraperitoneal; in short: as §4
# [31] = Half life of free unbound fraction in serum of methicillin-resistant Staphylococcus aureus infected ddY mouse at 100 mg/kg, ip administered 1 day post infection by fluorescence polarization immunoassay; format: ADME, organism-based; design: dose 100 mg/kg, route intraperitoneal; in short: as §4
# [32] = Half life in lung of methicillin-resistant Staphylococcus aureus infected ddY mouse at 100 mg/kg, ip administered 1 day post infection by fluorescence polarization immunoassay; format: ADME, organism-based; design: dose 100 mg/kg, route intraperitoneal; in short: as §4
# [33] = Ratio of AUC (0 to 24 hrs) in lung in vancomycin intermediate Staphylococcus aureus infected ddY mouse at 100 mg/kg, ip BID to MIC for methicillin-resistant Staphylococcus aureus
compound,measurement,setting,value
C[C@H]1C=C(c2csc(SC3=C(C(=O)O)N4C(=O)[C@H]([C@@H](C)O)[C@H]4[C@H]3C)n2)CN1 [RAZUPENEM],half-life,[1],0.61 h
same,half-life,[2],0.84 h
same,half-life,[3],0.84 h
same,Cmax,[4],18 µg/mL
same,fCmax,Serum [5],25.81 µg/mL
same,Cmax,[6],108 µg/mL
same,AUC(0-inf),[7],28.4 µg·h/mL
same,fAUC,Serum [8],30.6 µg·h/mL
same,AUC(0-inf),[9],127 µg·h/mL
same,Activity,Staphylococcus aureus [10],70%
same,CFU/ml,Staphylococcus aureus [11],7.42 log CFU/ml
same,CFU/ml,Staphylococcus aureus [12],5.5 log CFU/ml
same,MIC,Staphylococcus aureus [13],2 mg/L
same,MIC,Staphylococcus aureus [14],2 mg/L
same,fT>MIC,[15],16.9
same,fT>MIC,[16],2.9
same,fT>MIC,[17],0
same,fT>MIC,[18],28.2
same,fT>MIC,[19],23.6
same,fT>MIC,[20],20.3
same,Activity,Serum [21],76%
same,Activity,Staphylococcus aureus [22],Active
same,Activity,Staphylococcus aureus [23],Active
CN[C@H](CC(C)C)C(=O)N[C@H]1C(=O)N[C@@H](CC(N)=O)C(=O)N[C@H]2C(=O)N[C@H]3C(=O)N[C@H](C(=O)N[C@H](C(=O)O)c4cc(O)cc(O)c4-c4cc3ccc4O)[C@H](O)c3ccc(c(Cl)c3)Oc3cc2cc(c3O[C@@H]2O[C@H](CO)[C@@H](O)[C@H](O)[C@H]2O[C@H]2C[C@](C)(N)[C@H](O)[C@H](C)O2)Oc2ccc(cc2Cl)[C@H]1O [VANCOMYCIN],AUC(0-inf),[24],261 µg·h/mL
same,Activity,Staphylococcus aureus [10],20%
same,CFU/ml,Staphylococcus aureus [11],8.72 log CFU/ml
same,CFU/ml,Staphylococcus aureus [12],5.29 log CFU/ml
same,fAUC,Serum [25],196 µg·h/mL
same,AUC(0-inf),[26],127 µg·h/mL
same,Cmax,[27],60.8 µg/mL
same,fCmax,Serum [28],45.6 µg/mL
same,Cmax,[29],38.5 µg/mL
same,half-life,[30],2.95 h
same,half-life,[31],2.95 h
same,half-life,[32],1.72 h
same,MIC,Staphylococcus aureus [14],8 mg/L
same,Activity,Serum [21],25%
same,AUC0-24/MIC at 10 mg/kg,[33],31.8 mg/L

# From ChEMBL document CHEMBL1255367, “Potency of SMP-601, a novel carbapenem, in hematogenous murine bronchopneumonia caused by methicillin-resistant and vancomycin-intermediate Staphylococcus aureus” (Antimicrob Agents Chemother, 2008)
